In ChEMBL document CHEMBL4130581, “Securamine Derivatives from the Arctic Bryozoan Securiflustra securifrons” (J Nat Prod, 2017) one finds IC50 and Activity data, which are given here for five molecules.

In series [1] the test system is HT-29. Kind of series: Cytotoxicity in human HT-29 cells assessed as reduction in cell survival incubated for 72 hrs by MTS assay. The series is classed as functional, cell-based. The settings on record: HT-29, 72 h. An outline of the steps: (§1)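 HT-29 colon adenocarcinoma cells kept in RPMI with 10% FBS and L-alanyl-L-glutamine at 37 °C, 5% CO2. Seeded at 2000 cells/well and left 24 h before 72 h exposure to various concentrations. MTS reagent for 1 h, then absorbance at 485 nm. Survival scaled between 1% DMSO and 0.5% Triton X-100 controls. IC50 from eight concentration points. Means ± SD of three independent determinations.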

Series [2] concerns MRC5. Kind of series: Cytotoxicity in human MRC5 cells assessed as reduction in cell survival incubated for 72 hrs by MTS assay. It is filed as cell-based. The settings on record: MRC5, 72 h. An outline of the steps:
(§2)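 Nonmalignant MRC-5 lung fibroblasts in supplemented E-MEM (10% FBS, glutamine, NEAA, pyruvate, bicarbonate) at 37 °C, 5% CO2. Seeded at 4000 cells/well and allowed 24 h to adhere. Exposed to ranging concentrations for 24 or 72 h. MTS added for 1 h, absorbance at 485 nm. Survival normalised to 1% DMSO and 0.5% Triton X-100 controls. Triplicates, three independent experiments.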

Series [3] has as its system MCF7. The experiment in a line: Cytotoxicity in human MCF7 cells assessed as reduction in cell survival incubated for 72 hrs by MTS assay. It is filed as functional, cell-based. The settings on record: MCF7, 72 h. An outline of the steps:
(§3)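 MCF-7 breast adenocarcinoma cells in E-MEM with 10% FBS, L-alanyl-L-glutamine, nonessential amino acids, sodium pyruvate and sodium bicarbonate at 37 °C, 5% CO2. Plated at 2000 cells/well and left 24 h, then treated 72 h across a concentration range. MTS for 1 h, read at 485 nm. Survival relative to 1% DMSO and 0.5% Triton X-100 controls. IC50 by regression on eight concentrations. Three independent experiments, mean ± SD.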

Series [4] relates to A2058. The experiment in a line: Cytotoxicity in human A2058 cells assessed as reduction in cell survival incubated for 72 hrs by MTS assay. The series is classed as functional, cell-based. The settings on record: A2058, 72 h. An outline of the steps:
(§4)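 A2058 human melanoma cells grown in D-MEM with 10% FBS and L-alanyl-L-glutamine at 37 °C, 5% CO2. Seeded at 2000 cells/well and allowed to adhere 24 h. Exposed to a range of concentrations for 4, 24, 48 or 72 h. MTS added for 1 h, then absorbance read at 485 nm. Survival normalised to 1% DMSO (negative) and 0.5% Triton X-100 (positive) controls. Triplicate wells, three independent experiments.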

Series [5] deals with MRC5. Kind of series: Cytotoxicity in human MRC5 cells assessed as reduction in cell survival by MTS assay. The series is classed as cell-based. The settings on record: TDE = time-dependent effect. An outline of the steps:
as §2

For series [6], the system named is HT-29. Kind of series: Cytotoxicity in human HT-29 cells assessed as reduction in cell survival by MTS assay. The settings on record: TDE = time-dependent effect. The series is classed as functional, cell-based. An outline of the steps: as §1
The subject of series [7] is MRC5. The experiment in a line: Cytotoxicity in human MRC5 cells assessed as reduction in cell survival incubated for 24 hrs by MTS assay. It is filed as cell-based. The settings on record: MRC5, 24 h. An outline of the steps: as §2
In series [8] the test system is A2058. The experiment in a line: Cytotoxicity in human A2058 cells assessed as reduction in cell survival by MTS assay. The series is classed as functional, cell-based. The settings on record: TDE = time-dependent effect. An outline of the steps:
as §4

Series [9] has as its system MCF7. The experiment in a line: Cytotoxicity in human MCF7 cells assessed as reduction in cell survival by MTS assay. It is filed as functional, cell-based. The settings on record: TDE = time-dependent effect. An outline of the steps: as §3
The test system of series [10] is A2058. The experiment in a line: Cytotoxicity in human A2058 cells assessed as reduction in cell survival incubated for 48 hrs by MTS assay. It is filed as functional, cell-based. The settings on record: A2058, 48 h. An outline of the steps:
as §4

The subject of series [11] is A2058. The experiment in a line: Cytotoxicity in human A2058 cells assessed as reduction in cell survival at 0.313 to 10 uM incubated for 4 hrs by MTS assay. The series is classed as functional, cell-based. An outline of the steps:
as §4

In series [12] the test system is A2058. Kind of series: Cytotoxicity in human A2058 cells assessed as reduction in cell survival incubated for 24 hrs by MTS assay. The series is classed as functional, cell-based. The settings on record: A2058, 24 h. An outline of the steps: as §4

Each structure is given as a SMILES string. Active and inactive are the calls of the source. The rule behind the calls is not given here.

`CC1(C)[C@@H](Cl)C[C@]23[C@@H]4CC(=O)N2C=CC2=NC(=O)N[C@@]21N3c1cc(Br)cc(Br)c14`: the IC50 in the series with HT-29 [1] was determined as 10 µM; with MRC5 [2], 9.6 µM; in the series with MCF7 [3] it was 8.5 µM; in the series on A2058 [4], 6.7 µM.
As to `CC1(C)[C@@H](Cl)C[C@]23[C@@H]4CC(=O)N2C=CC2=NC(=O)N[C@@]21N3c1cc(Br)c(Br)c(Br)c14`, the Activity entry with MRC5 [5], with HT-29 [6], in the series on A2058 [8] and with MCF7 [9] was “Tde” each time. The IC50 is more than 10 µM with MRC5 [7]; 1.9 µM in the series on HT-29 [1]; 2.7 µM in the series with MRC5 [2]; 1.8 µM in the series on A2058 [10]; 2.8 µM with A2058 [12]; 2.1 µM with MCF7 [3]. For the same molecule, the concentration for half-maximal inhibition (IC50) in the series on A2058 [4] turned out to be 1.4 µM. Besides, the result in the series with A2058 [11] was inactive.
Regarding `CO[C@H]1[C@H](O)C2=NC(=O)N[C@@]23N2c4cc(Br)c(Br)c(Br)c4[C@H]4CC(=O)N1[C@]42C[C@H](Cl)C3(C)C`, the half-maximal inhibitory concentration (IC50) in the series with HT-29 [1], in the series with MRC5 [2], with MCF7 [3] and in the series with A2058 [4] was more than 50 µM throughout.
On to `CC1(C)[C@@H](Cl)C[C@]23[C@@H]4CC(=O)N2C=CC2=NC(=O)N[C@@]21N3c1cc(Br)ccc14`, for which the IC50 with HT-29 [1] amounted to 21 µM; in the series on MRC5 [2], 30 µM; with MCF7 [3], 23 µM; with A2058 [4] it was 20 µM.
The like results for `CC1(C)[C@@H](Cl)C[C@]23[C@@H]4CC(=O)N2C=CC2=NC(=O)N[C@@]21N3c1cc(Br)c(Br)cc14` were, in that order, 2.5 µM, 5.3 µM, 2.4 µM and 2.7 µM.
